Assay [1] addresses Pf Adenylosuccinate Synthase (Plasmodium falciparum, UniProt Q9U8D3). In words: adenylosuccinate synthetase biochemical assay.
In assay [2] the test system is P. falciparum strain 3d7. In words: erythrocyte-based P. falciparum strain 3d7 infection. The format is cell-based. The note with it: Plasmodium falciparum, 3D7, read-out: EC50 against P. falciparum in vitro. The method, boiled down: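 P. falciparum was grown in erythrocytes. The primary screen used 1.25 μM, and ≥50% growth inhibition counted as a hit. Hits were retested in 8-point dose-response curves for EC₅₀ against sulfadoxine-resistant 3D7 and multidrug-resistant W2. Compounds with CC₅₀/EC₅₀ <5 (Huh7 cells) or that quenched fluorescence were excluded.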

Assay [3] has as its target T1, Pf N-Myristoyl Transferase (Plasmodium falciparum, UniProt Q8ILW6).
T1 sequence (Q8ILW6 1-410): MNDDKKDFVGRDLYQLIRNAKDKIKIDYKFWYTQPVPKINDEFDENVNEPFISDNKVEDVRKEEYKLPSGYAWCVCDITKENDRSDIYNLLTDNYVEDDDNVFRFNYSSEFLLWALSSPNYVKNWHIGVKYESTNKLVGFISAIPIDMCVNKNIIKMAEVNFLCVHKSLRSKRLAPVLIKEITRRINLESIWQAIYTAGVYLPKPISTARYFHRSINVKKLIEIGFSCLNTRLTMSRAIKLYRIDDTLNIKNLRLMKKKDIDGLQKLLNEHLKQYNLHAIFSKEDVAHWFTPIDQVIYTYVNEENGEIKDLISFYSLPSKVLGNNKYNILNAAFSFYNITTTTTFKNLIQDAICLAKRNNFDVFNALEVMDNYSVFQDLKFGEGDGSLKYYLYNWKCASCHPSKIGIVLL
In words: N-myristoyltransferase biochemical assay. Conditions: read-out: NMT IC50, positive control.

The target in assay [4] is T2, Pf dUTPase (Plasmodium falciparum, UniProt Q8II92).
T2 sequence (Q8II92 1-173): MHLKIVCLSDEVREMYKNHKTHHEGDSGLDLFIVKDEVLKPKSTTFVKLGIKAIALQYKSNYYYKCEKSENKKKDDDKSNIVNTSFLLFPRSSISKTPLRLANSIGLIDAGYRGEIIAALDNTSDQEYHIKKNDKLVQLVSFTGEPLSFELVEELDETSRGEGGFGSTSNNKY
Briefly: dUTPase biochemical assay.

Sequence of Pf Adenylosuccinate Synthase (Q9U8D3 whole entry): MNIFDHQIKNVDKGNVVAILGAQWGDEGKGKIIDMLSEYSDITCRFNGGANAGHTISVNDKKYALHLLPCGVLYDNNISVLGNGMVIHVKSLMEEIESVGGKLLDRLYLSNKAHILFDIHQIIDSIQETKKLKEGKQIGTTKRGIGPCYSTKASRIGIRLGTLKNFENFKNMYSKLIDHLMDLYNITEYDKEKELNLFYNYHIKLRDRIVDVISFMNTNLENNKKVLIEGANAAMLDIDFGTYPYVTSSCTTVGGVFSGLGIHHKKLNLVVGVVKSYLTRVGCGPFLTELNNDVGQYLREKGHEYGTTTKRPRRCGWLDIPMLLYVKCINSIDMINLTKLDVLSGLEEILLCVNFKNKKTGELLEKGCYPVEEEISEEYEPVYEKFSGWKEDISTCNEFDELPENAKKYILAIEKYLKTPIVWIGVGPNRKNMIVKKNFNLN

With `O=CN(O)CC(=O)O` [Hadacidin], in assay [1], the IC50 (as a rule, the midpoint of a concentration-inhibition curve) worked out at 62 µM. On to `O=P(O)(O)C(O)(Cc1ccccc1)P(=O)(O)O` [(1-hydroxy-2-phenylethylidene)bis-phosphonic acid], for which, in assay [2], the EC50 (as a rule, the concentration giving half of the maximal effect) is approximately 7.05 µM. Consider `O=C(O)C1=CC(=C(c2ccc(O)c(C(=O)O)c2)c2ccc(O)c(C(=O)O)c2)C=CC1=O` [aurintricarboxylate], for which, in assay [3], the IC50 is approximately 3 µM. For `O=c1ccn([C@H]2C[C@H](O)[C@@H](COC(c3ccccc3)(c3ccccc3)c3ccccc3)O2)c(=O)[nH]1` [2′-deoxy-5′-O-(triphenylmethyl)uridine], in assay [4], it took 2.4 µM to reach half-maximal inhibition (IC50).

Values taken from publication PMC3108854 (Molecular and biochemical parasitology, 2010).
